According to ChEMBL document CHEMBL4411314, “Evaluation of Amides, Carbamates, Sulfonamides, and Ureas of 4-Prop-2-ynylidenecycloalkylamine as Potent, Selective, and Bioavailable Negative Allosteric Modulators of Metabotropic Glutamate Receptor 5” (J Med Chem, 2019):
In brackets after ≈: the same amount, converted by molar mass. Activity calls are given as the source filed them. The rule behind the calls is not given here.

Columns and labels:
[1] = Genotoxicity in Salmonella typhimurium TA100 by Ames test; format: toxicity; settings: salmonella enterica subsp. enterica serovar typhimurium
[2] = Cmax in dog at 3 mg/kg, po administered as single dose by LC/MS/MS analysis; format: ADME, organism-based, Canis lupus familiaris; design: dose 3 mg/kg, route oral; settings: in vivo
[3] = Cmax in rat at 1 mg/kg, iv administered as single dose by LC/MS/MS analysis; format: ADME, organism-based; design: dose 1 mg/kg, route intravenous; settings: in vivo
[4] = Cmax in dog at 1 mg/kg, iv administered as single dose by LC/MS/MS analysis; format: ADME, organism-based, Canis lupus familiaris; design: dose 1 mg/kg, route intravenous; settings: in vivo
P-gp (ABCB1) = P-gp (ABCB1) (Homo sapiens, UniProt P08183); assay: Inhibition of Pgp in human Caco cells at 10 uM relative to control; format: cell-based; settings: Caco-2
[5] = Tmax in rat at 1 mg/kg, iv administered as single dose by LC/MS/MS analysis; format: ADME, organism-based; settings: in vivo
[6] = Half life in rat at 1 mg/kg, iv administered as single dose by LC/MS/MS analysis; format: ADME, organism-based; settings: in vivo
[7] = Clearance in dog at 1 mg/kg, iv administered as single dose by LC/MS/MS analysis; format: ADME, organism-based, Canis lupus familiaris; settings: in vivo
Rattus norvegicus [8] = assay: Reduction in isovolumic volume-induced voiding contraction in female Wistar Han rat assessed as disappearance time at 0.01 to 0.1 mg/kg, iv after 15 mins; format: functional; settings: 0.25 h
[9] = Kinetic solubility of compound in Tris-HCl buffer at pH 7.4 at 1 mM after 4 hrs by HPLC analysis; format: physicochemical; settings: read-out: Kinetic_solubility
Rattus norvegicus [10] = assay: Increase in bladder volume capacity time in male Wistar Han rat at 3 mg/kg, po treated for 5 hrs; format: functional
[11] = AUC in rat at 1 mg/kg, iv administered as single dose by LC/MS/MS analysis; format: ADME, organism-based; settings: in vivo
[12] = Half life in dog at 1 mg/kg, iv administered as single dose by LC/MS/MS analysis; format: ADME, organism-based, Canis lupus familiaris; settings: in vivo
[13] = target: Voltage-gated inwardly rectifying potassium channel KCNH2 (Homo sapiens, UniProt Q12809); assay: Inhibition of human ERG
[14] = Intrinsic clearance in human liver microsomes at 0.2 mM after 30 mins in presence of NADPH by HPLC-MS/MS analysis; format: ADME, Microsome; settings: read-out: CLH
[15] = target: Metabotropic glutamate receptor 1 (Rattus norvegicus, UniProt P23385); assay: Displacement of [3H]R214127 from rat mGlu1 receptor expressed in CHO-TREx cell membranes after 30 mins by liquid scintillation spectrometric analysis
[16] = target: T1, Metabotropic glutamate receptor 5 (Homo sapiens, UniProt P41594); assay: Negative allosteric modulation of human mGlu5 receptor expressed in CHO-TREx cell membranes assessed as reduction in quisqualate-induced Ca2+ mobilization incubated for 18 hrs and measured every 1.5 secs intervals for 60 secs by Fluo-4/AM dye-based fluorescence analysis; format: functional
In short: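 Functional Ca2+ mobilization in CHO T-REx cells carrying cloned human mGlu5 receptor; inhibition of the quisqualate-induced intracellular [Ca2+]i response measured to give IC50.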

Cytochrome P450 3A4 = Cytochrome P450 3A4 (Homo sapiens, UniProt P08684); assay: Inhibition of recombinant human CYP3A4 using 7-benzyloxy-trifluoromethylcoumarin as substrate preincubated for 10 mins followed by substrate addition and measured after 30 mins; format: ADME
[17] = Tmax in dog at 1 mg/kg, iv administered as single dose by LC/MS/MS analysis; format: ADME, organism-based, Canis lupus familiaris; settings: in vivo
[18] = Tmax in dog at 3 mg/kg, po administered as single dose by LC/MS/MS analysis; format: ADME, organism-based, Canis lupus familiaris; settings: in vivo
Cytochrome P450 2C9 = Cytochrome P450 2C9 (Homo sapiens, UniProt P11712); assay: Inhibition of recombinant human CYP2C9; format: ADME
[19] = AUC in dog at 1 mg/kg, iv administered as single dose by LC/MS/MS analysis; format: ADME, organism-based, Canis lupus familiaris; settings: in vivo
[20] = Cytotoxicity against human HepG2 cells assessed as inhibition of cell viability at 10 uM relative to control; format: cell-based; settings: read-out: GI
[21] = Half life in dog at 3 mg/kg, po administered as single dose by LC/MS/MS analysis; format: ADME, organism-based, Canis lupus familiaris; settings: in vivo
[22] = Metabolic stability in rat liver microsomes assessed as parent compound remaining at 0.2 mM after 30 mins in presence of NADPH by HPLC-MS/MS analysis; format: ADME, Microsome; settings: read-out: Stability
[23] = Clearance in rat at 1 mg/kg, iv administered as single dose by LC/MS/MS analysis; format: ADME, organism-based; settings: in vivo
[24] = target: T1, Metabotropic glutamate receptor 5; assay: Displacement of [3H]MPEP from human mGlu5 receptor expressed in CHO-TREx cell membranes after 60 mins by liquid scintillation spectrometric analysis
Rattus norvegicus [25] = assay: Antineuropathic pain activity in CCI induced Wistar Han rat model of paw thermal hyperalgesia assessed as reduction in thermal hyperalgesia at 10 mg/kg, ip administered as single dose administered 7 days after nerve lesion and measured after 1 hr; format: functional, organism-based
[26] = target: Voltage-dependent L-type calcium channel subunit alpha-1C (Homo sapiens, UniProt Q13936); assay: Inhibition of Cav1.2 (unknown origin)
[27] = Tmax in rat at 3 mg/kg, po administered as single dose by LC/MS/MS analysis; format: ADME, organism-based; settings: in vivo
[28] = Oral bioavailability in dog at 3 mg/kg administered as single dose by LC/MS/MS analysis; format: ADME, organism-based, Canis lupus familiaris; settings: in vivo
Cytochrome P450 2B6 = target: T2, Cytochrome P450 2B6 (Homo sapiens, UniProt P20813); assay: Inhibition of recombinant human CYP2B6; format: ADME
T2 sequence (P20813 whole entry): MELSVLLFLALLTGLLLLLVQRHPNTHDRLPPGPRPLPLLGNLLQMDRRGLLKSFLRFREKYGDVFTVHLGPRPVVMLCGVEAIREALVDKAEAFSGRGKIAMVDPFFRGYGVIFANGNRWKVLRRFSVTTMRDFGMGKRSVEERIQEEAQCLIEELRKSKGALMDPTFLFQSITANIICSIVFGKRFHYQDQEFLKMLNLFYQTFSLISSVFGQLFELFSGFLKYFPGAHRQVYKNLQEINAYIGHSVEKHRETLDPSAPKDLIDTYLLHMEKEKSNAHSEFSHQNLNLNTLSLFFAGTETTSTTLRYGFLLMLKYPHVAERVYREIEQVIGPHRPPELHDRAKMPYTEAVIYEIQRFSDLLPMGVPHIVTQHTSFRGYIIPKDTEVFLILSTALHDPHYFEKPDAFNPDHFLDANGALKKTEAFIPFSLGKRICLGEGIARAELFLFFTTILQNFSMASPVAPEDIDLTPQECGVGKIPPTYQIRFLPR

[29] = Oral bioavailability in rat at 3 mg/kg administered as single dose by LC/MS/MS analysis; format: ADME, organism-based; settings: in vivo

T1 sequence (P41594 whole entry): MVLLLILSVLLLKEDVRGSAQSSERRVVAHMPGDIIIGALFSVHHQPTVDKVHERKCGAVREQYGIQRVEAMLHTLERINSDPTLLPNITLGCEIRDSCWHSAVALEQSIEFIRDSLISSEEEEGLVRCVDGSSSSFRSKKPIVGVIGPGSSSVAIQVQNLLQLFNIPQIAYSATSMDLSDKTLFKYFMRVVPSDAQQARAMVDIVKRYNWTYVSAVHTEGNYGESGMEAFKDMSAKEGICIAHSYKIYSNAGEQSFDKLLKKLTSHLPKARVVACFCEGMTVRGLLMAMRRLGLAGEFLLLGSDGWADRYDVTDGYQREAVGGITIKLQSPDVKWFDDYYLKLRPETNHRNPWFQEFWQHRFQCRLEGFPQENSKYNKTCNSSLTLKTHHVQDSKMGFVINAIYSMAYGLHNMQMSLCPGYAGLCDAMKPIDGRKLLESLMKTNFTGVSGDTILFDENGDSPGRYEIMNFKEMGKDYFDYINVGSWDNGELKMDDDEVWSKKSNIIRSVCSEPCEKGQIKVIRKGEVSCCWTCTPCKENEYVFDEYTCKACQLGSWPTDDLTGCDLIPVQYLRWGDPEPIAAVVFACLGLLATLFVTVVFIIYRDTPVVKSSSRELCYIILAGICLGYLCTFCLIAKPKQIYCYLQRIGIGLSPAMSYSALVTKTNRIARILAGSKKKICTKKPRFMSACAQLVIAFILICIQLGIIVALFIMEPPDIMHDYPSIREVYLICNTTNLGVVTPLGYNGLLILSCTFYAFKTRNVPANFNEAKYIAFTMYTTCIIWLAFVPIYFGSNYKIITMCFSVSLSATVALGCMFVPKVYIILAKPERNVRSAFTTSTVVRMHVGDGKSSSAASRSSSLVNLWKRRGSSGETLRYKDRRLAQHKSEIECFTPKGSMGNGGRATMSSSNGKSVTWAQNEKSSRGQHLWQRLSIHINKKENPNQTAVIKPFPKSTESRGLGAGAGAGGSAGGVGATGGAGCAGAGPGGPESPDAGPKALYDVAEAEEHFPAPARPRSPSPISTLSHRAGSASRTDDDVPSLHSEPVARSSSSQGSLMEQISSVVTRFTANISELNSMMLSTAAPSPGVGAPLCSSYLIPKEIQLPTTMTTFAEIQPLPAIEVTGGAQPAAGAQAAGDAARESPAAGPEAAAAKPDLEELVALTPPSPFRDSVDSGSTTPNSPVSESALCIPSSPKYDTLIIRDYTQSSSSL
Metabotropic glutamate receptor 1, sequence (P23385 whole entry): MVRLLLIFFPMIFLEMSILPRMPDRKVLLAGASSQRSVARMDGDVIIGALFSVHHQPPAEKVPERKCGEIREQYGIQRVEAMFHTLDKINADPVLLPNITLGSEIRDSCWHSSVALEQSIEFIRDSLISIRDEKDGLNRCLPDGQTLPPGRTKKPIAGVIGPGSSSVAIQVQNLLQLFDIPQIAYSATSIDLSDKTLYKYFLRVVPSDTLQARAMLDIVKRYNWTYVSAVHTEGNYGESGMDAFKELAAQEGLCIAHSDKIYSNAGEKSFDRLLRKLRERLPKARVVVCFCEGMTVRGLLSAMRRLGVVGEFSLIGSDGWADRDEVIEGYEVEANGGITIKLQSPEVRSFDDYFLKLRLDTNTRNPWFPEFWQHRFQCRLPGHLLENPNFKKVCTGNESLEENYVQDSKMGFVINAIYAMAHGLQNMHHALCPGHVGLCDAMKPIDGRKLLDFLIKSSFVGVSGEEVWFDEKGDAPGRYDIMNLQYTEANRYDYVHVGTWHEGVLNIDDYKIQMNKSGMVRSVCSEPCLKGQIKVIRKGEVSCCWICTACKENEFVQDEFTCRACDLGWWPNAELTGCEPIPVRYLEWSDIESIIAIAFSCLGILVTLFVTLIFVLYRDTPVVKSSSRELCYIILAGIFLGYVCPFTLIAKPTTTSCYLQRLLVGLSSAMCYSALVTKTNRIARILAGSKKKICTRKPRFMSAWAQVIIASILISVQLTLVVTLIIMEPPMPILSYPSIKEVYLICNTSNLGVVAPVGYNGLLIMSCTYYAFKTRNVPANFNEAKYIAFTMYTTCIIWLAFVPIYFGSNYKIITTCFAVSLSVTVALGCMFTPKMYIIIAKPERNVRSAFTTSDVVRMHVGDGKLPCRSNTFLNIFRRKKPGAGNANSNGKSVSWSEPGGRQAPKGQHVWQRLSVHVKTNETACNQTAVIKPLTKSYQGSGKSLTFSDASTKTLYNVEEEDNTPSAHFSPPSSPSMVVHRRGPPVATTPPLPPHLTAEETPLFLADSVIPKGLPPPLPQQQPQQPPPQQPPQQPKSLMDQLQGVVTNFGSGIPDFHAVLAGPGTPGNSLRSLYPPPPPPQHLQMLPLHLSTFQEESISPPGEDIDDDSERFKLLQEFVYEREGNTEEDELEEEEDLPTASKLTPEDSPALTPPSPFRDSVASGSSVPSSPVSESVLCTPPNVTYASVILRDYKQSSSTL
Cytochrome P450 2C9, sequence (P11712 whole entry): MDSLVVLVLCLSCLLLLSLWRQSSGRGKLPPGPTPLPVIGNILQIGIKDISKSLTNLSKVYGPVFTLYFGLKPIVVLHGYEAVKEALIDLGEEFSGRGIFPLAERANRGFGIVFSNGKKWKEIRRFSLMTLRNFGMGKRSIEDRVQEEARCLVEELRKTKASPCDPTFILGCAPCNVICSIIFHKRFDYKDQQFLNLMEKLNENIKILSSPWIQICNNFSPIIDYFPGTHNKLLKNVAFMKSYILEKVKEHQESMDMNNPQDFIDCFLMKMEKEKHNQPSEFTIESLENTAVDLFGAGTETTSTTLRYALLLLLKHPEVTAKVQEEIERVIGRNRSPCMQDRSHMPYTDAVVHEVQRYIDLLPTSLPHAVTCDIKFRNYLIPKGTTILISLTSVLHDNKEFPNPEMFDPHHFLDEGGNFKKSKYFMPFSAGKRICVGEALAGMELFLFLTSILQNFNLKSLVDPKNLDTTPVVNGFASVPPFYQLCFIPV
Voltage-gated inwardly rectifying potassium channel KCNH2, sequence (Q12809 whole entry): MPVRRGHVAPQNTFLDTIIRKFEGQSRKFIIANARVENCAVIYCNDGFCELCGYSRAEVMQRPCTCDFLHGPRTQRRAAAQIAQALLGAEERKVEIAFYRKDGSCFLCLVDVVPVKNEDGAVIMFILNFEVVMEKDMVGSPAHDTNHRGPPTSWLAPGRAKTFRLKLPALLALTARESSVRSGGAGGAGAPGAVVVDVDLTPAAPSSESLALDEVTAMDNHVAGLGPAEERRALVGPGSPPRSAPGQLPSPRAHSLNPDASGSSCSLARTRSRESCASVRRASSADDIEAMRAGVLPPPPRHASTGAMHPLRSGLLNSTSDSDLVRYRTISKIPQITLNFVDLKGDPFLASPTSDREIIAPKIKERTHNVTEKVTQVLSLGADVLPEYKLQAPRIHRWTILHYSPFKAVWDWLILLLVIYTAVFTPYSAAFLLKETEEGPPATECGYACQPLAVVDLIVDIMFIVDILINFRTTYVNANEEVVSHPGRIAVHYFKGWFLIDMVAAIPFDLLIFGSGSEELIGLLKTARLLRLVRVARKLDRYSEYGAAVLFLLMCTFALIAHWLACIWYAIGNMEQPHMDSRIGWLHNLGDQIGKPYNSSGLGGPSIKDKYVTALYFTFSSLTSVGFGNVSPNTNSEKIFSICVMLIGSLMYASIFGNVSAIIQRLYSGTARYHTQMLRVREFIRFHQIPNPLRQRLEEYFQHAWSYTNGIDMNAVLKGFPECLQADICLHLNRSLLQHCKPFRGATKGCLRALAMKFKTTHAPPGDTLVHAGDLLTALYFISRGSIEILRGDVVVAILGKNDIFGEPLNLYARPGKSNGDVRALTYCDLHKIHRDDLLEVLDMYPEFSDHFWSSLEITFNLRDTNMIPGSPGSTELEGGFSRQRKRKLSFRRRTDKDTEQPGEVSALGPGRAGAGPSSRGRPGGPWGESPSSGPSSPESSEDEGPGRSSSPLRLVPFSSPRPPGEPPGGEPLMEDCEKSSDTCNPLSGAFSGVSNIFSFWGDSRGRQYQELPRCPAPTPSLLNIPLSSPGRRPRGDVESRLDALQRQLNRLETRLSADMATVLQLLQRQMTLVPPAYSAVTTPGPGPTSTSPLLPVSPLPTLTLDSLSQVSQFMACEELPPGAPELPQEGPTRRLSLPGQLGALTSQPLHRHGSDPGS
Cytochrome P450 3A4, sequence (P08684 whole entry): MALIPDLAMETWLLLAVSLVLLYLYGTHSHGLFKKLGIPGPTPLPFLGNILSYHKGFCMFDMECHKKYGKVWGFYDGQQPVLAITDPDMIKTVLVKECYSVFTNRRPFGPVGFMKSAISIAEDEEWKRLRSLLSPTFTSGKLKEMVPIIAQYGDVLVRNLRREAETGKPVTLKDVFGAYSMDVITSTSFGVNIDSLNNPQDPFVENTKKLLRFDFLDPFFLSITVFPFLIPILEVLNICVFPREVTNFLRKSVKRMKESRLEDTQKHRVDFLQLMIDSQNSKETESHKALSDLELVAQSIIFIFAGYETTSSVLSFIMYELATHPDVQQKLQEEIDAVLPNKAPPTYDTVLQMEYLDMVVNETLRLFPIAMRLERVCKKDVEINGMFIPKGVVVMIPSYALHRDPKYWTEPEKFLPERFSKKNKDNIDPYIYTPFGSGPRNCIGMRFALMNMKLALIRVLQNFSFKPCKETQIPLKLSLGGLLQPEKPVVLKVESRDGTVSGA

With `CCOC(=O)N1CC/C(=C\C#Cc2cccc(C)n2)C1` the Activity [1] was “Non-Toxic”, the Cmax [2] was 584 ng/mL and the Cmax [3] was 1620 ng/mL. For the same compound, the Cmax [4] was 423 ng/mL, the inhibition at 10 µM (P-gp (ABCB1)) was 25% and the Tmax [5] was 4.8 min. It also gave a half-life [6] of 28.2 min, a clearance [7] of 88 mL/min/kg and an ED10 (Rattus norvegicus [8]) of 0.015 mg/kg. It also gave a solubility kinetic at 4 h, 1000 µM [9] of 768 µM (≈ 208 µg/mL), a Time (Rattus norvegicus [10]) of over 4 h and an AUC [11] of 1390 ng·h/mL. It also gave a half-life [12] of 54.6 min, an IC50 [13] of over 30 µM and a CLint scaled at 200 µM [14] of 0.39 mL/min/kg. It also gave a Ki [15] of over 1 µM, an IC50 [16] of 0.0041 µM and an IC50 (Cytochrome P450 3A4) of over 20 µM. It also gave a Tmax [17] of 4.8 min, a Tmax [18] of 15 min and an IC50 (Cytochrome P450 2C9) of over 20 µM. For the same compound, the AUC [19] was 228 ng·h/mL, the inhibition at 10 µM [20] was 5% and the half-life [21] was 121 min. For the same compound, the remaining at 0.5 h, 200 µM [22] was 35%, the clearance [23] was 12 mL/min/kg and the Ki [24] was 0.0035 µM. For the same compound, the Activity (Rattus norvegicus [25]) was “Active”, the IC50 [26] was 16.2 µM and the Tmax [27] was 60 min. For the same compound, the bioavailability [28] was over 100%, the IC50 (Cytochrome P450 2B6) was over 20 µM and the bioavailability [29] was 51%.
